Source: ChEMBL document CHEMBL1139172, “Identification, synthesis, and biological evaluation of novel pyrazoles as low molecular weight luteinizing hormone receptor agonists” (Bioorg Med Chem Lett, 2007)

Key:
[1] = molecular target: T1, Lutropin-choriogonadotropic hormone receptor (Homo sapiens, UniProt P22888); experiment: Agonist activity at human LH receptor expressed in CHO cells assessed as production of cAMP after 60 mins by SPA; format: functional, cell-based
[2] = molecular target: T1, Lutropin-choriogonadotropic hormone receptor; experiment: Agonist activity at human LH receptor expressed in CHO cells assessed as production of cAMP after 60 mins by SPA relative to luteinizing harmone; format: functional, cell-based
Rattus norvegicus = experiment: Induction of testosterone in Sprague-Dawley rat at 4 to 32 mg/kg, ip by radioimmunoassay; format: functional, organism-based
In short: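 Adult Sprague–Dawley rats implanted subcutaneously in the scapular region on day 1 with a 7-day slow-release pellet of 7.5 mg diethylstilbestrol. Two days later, ip injection of 0, 4, 16 or 32 mg/kg; 3 rats per group. Blood taken by retro-orbital plexus 2 h after dosing; serum frozen at -80 °C. Testosterone measured by ELISA (legend says radioimmunoassay), with standard deviations.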

[3] = molecular target: Lutropin-choriogonadotropic hormone receptor (Rattus norvegicus) (UniProt P16235); experiment: Efficacy at LH receptor in Sprague-Dawley rat Leydig cells assessed as production of testosterone after 3 hrs; format: cell-based
Sequence of Lutropin-choriogonadotropic hormone receptor (Rattus norvegicus) (P16235 whole entry): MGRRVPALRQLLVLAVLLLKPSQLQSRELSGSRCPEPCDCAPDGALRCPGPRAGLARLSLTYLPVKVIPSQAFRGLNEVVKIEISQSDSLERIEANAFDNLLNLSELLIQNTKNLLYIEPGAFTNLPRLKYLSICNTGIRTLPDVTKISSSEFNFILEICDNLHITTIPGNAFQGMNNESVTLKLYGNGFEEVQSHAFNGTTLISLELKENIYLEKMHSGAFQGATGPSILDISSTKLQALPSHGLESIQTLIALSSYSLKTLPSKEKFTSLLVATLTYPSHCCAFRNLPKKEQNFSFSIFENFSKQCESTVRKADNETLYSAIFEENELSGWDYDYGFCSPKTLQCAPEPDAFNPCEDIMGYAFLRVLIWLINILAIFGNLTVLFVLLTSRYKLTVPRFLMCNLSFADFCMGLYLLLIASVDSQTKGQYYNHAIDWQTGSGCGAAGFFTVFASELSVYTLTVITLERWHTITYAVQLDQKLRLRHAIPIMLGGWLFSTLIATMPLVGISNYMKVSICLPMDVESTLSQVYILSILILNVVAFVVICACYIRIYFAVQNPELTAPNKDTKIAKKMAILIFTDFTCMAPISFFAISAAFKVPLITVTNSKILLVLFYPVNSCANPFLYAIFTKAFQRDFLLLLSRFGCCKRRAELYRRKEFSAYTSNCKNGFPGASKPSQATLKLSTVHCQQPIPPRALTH
In short: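 Leydig cells from male Sprague–Dawley rats aged 21–40 days. Decapsulated testis digested 15 min at 37 °C, 5% CO2, in phenol red-free DMEM/F12 with 0.1% collagenase. Washed cells plated at 350,000/well in phenol red-free DMEM/F12 with 0.1% BSA and stimulated 3 h. After centrifugation, medium testosterone measured by ELISA. ED50 and efficacy derived.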

T1 sequence (P22888 whole entry): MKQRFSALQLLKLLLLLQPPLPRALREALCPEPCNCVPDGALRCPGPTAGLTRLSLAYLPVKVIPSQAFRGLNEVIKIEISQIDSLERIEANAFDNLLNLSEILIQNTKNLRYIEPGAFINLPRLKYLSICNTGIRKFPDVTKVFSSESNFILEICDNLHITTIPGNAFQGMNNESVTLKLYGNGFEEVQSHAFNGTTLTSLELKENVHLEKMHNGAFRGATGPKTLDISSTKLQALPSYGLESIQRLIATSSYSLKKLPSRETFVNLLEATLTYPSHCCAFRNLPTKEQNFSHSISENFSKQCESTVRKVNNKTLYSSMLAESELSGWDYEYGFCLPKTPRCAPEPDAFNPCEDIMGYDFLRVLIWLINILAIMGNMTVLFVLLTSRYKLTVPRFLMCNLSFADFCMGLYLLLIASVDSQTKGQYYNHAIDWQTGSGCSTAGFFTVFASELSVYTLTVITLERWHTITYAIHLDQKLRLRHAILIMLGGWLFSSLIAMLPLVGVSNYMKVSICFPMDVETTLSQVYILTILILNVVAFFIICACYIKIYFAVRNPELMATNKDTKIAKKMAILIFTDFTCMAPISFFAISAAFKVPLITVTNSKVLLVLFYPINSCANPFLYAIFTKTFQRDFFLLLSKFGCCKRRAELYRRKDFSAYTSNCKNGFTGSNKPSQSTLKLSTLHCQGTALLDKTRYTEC

Structure (SMILES)	EC50 [1]	Activity [2]	Activity (Rattus norvegicus)	ED50 [3]	Efficacy [3]
CC(C)(C)c1ccc(-n2nc(-c3cccnc3)cc2CCCCC(=O)NCCc2ccc(O)cc2)cc1	80 nM	45%			
CC(C)(C)c1ccc(-n2nc(-c3ccccn3)cc2CCCCCC(=O)N[C@H](C(N)=O)c2ccc(O)cc2)cc1	170 nM	78%			
CC(C)(C)c1ccc(-n2nc(-c3ccccn3)cc2CCCCCC(=O)N[C@@H](Cc2cccc(O)c2)C(N)=O)cc1	150 nM	41%			
CC(C)(C)c1ccc(-n2nc(-c3cc4ccccc4cn3)cc2-c2cccc(C(=O)N[C@@H](Cc3ccc(O)cc3)C(N)=O)c2)cc1	500 nM	19%			
CC(C)(C)c1ccc(-n2nc(-c3cccnc3)cc2CCC(=O)N[C@@H](Cc2ccc(O)cc2)C(N)=O)cc1	> 100000 nM				
CC(C)(C)c1ccc(-n2nc(CCCCC(=O)N[C@@H](Cc3ccc(O)cc3)C(N)=O)cc2-c2ccncc2)cc1	2300 nM				
CC(C)(C)c1ccc(-n2nc(-c3ccncc3)cc2NCCCC(=O)N[C@@H](Cc2ccc(O)cc2)C(N)=O)cc1	> 100000 nM				
CC(C)(C)c1ccc(-n2nc(-c3ccncc3)cc2CCCCC(=O)N[C@@H](Cc2ccc(O)cc2)C(N)=O)cc1	250 nM	55%			
CC(C)(C)Oc1ccc(C[C@H](NC(=O)CCCCc2cc(-c3cccnc3)nn2-c2ccc(C(C)(C)C)cc2)C(N)=O)cc1	12100 nM	72%			
CC(C)(C)c1ccc(-n2nc(-c3cccnc3)cc2CCCCC(=O)N[C@@H](Cc2ccc(O)cc2)C(N)=O)cc1	20 nM	70%	Dose-dependent effect	1310 nM	78%
CC(C)(C)c1ccc(-n2nc(-c3ccncc3)cc2CCCCC(=O)N[C@H](CC(N)=O)Cc2ccc(O)cc2)cc1	190 nM	66%			
